# pEC50: −log10 of the molar value.
# Key:
# [1] = system: H9c2; assay: Cytoprotective activity against OGD-induced ischemic cell death in rat H9c2 cells assessed as cell death at 10 uM for 30 mins by DAPI analysis; assay type: functional
# Outline: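 H9c2 rat heart cells grown in DMEM with 10% FBS and penicillin/streptomycin at 37 °C in 5% CO2. Compound added 30 min before and during oxygen-glucose deprivation. Cells fixed with 0.5% Triton X-100 in PBS for 15 min, then DAPI-stained. Nuclei counted by fluorescence microscopy in three random fields of at least 300 cells to give % dead cells. Mean ± SEM.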
# [2] = system: H9c2; assay: Cytoprotective activity against OGD-induced ischemic cell death in rat H9c2 cells assessed as cell death at 10 uM for 30 mins by LDH release assay; assay type: functional
# Outline: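 H9c2 rat heart cells grown in DMEM with 10% FBS and penicillin/streptomycin at 37 °C in 5% CO2. Pretreated with compound for 30 min, then kept on compound during oxygen-glucose deprivation. Cell death read as LDH released, expressed as a percentage of LDH released by full lysis with 0.1% Triton X-100. Mean ± SEM; Student's t-test.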
# [3] = Cytoprotective activity against OGD-induced ischemic cell death in Sprague-Dawley rat primary cardiac myocytes assessed as inhibition of cell death treated for 6 hrs by counting DAPI-stained nuclei; settings: Cardiac muscle cell
Structure (SMILES),Activity [1] [%],Activity [2] [%],pEC50 [3]
COC(=O)c1oc2ccccc2c1NC(=O)CSc1ccccc1Br,13.63,41.01,
COC(=O)c1oc2ccccc2c1NC(=O)CSc1ccc(OC)cc1,9.73,40.34,6.12
COC(=O)c1oc2ccccc2c1NC(=O)CSc1ccc(C)cc1,21.57,56.39,
COC(=O)c1oc2ccccc2c1NC(=O)CSc1ccc([N+](=O)[O-])cc1,6.18,30.21,6.27
COC(=O)c1oc2ccccc2c1NC(=O)CSc1ccc(N)cc1,16.54,40.15,
COC(=O)c1oc2ccccc2c1NC(=O)COc1ccc(Br)cc1,13.17,36.17,5.93
COC(=O)c1oc2ccccc2c1NC(=O)CNc1ccc(Br)cc1,22.37,60.32,
COC(=O)c1oc2ccccc2c1NC(=O)CNc1ccccc1,21.04,62.76,
COC(=O)c1oc2ccccc2c1NC(=O)CCc1ccccc1,15.94,38.72,
COC(=O)c1oc2cccc(Cl)c2c1NC(=O)CSc1ccc(Br)cc1,8.94,35.48,6.20
COC(=O)c1oc2cccc(Cl)c2c1NC(=O)CCSc1ccccn1,7.02,29.46,6.25
COC(=O)c1oc2ccccc2c1NC(=O)CCSc1ccccn1,11.55,36.07,6.03
COC(=O)c1sc2ccccc2c1NC(=O)CSc1ccc(Br)cc1,13.92,41.31,
COC(OC)[C@@]1(C)Oc2ccc(N)cc2[C@@H](N/C(=N/Cc2ccccc2)NC#N)[C@@H]1O,15.54,43.33,5.96
COC(=O)c1oc2ccccc2c1NC(=O)CSc1ccc(Br)cc1,10.59,32.39,6.11
COC(=O)c1oc2ccccc2c1NC(=O)CSc1ccccc1,15.97,40.93,
COC(=O)c1oc2ccccc2c1NC(=O)CSc1cccc(Br)c1,16.85,39.51,
